18 compounds from ChEMBL document CHEMBL1155070, “New endomorphin analogues containing alicyclic beta-amino acids: influence on bioactive conformation and pharmacological profile” (J Med Chem, 2008) can be followed below.

Each structure is given as a SMILES string. Where only a bound is given, the exact number is not on record here.

In data set [1] the target is Delta-type opioid receptor (Rattus norvegicus, UniProt P33533). In words: Displacement of [3H]Ile5,6deltorphin-2 from delta opioid receptor in Wistar rat brain. In short, it runs like this:
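Competition binding on crude male Wistar rat forebrain membranes (0.2-0.5 mg protein/tube) in 50 mM Tris-HCl pH 7.4. Filtration, scintillation counting. Ki from nonlinear fit plus Cheng-Prusoff. Mean ± SEM, ≥3 independent runs in duplicate.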
A general note: Loss of bound radioactivity is the signal in a displacement assay; it reports binding, not function.

A short description of data set [2]: (§1) Half life in rat brain membrane homogenate. The format is ADME.
Another data set is filed under the species Rattus norvegicus. Described as §1. The class given is ADME.

Delta-type opioid receptor, sequence (P33533 whole entry): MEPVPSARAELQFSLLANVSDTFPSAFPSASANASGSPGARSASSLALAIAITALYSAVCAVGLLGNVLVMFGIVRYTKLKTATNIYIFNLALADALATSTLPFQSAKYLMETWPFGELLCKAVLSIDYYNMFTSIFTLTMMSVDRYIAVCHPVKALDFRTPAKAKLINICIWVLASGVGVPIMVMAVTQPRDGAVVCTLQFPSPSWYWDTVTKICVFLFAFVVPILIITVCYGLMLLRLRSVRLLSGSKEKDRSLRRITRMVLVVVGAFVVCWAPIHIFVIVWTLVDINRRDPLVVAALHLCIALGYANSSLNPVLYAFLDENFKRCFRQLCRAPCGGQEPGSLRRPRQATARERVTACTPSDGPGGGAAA

Regarding `NC(=O)[C@H](Cc1ccccc1)NC(=O)[C@H](Cc1ccccc1)NC(=O)[C@@H]1CCC[C@@H]1NC(=O)[C@@H](N)Cc1ccc(O)cc1`, the Ki (usually the equilibrium dissociation constant of an inhibitor or competing ligand from its target) in data set [1] is above 10 µM.

In turn, `NC(=O)[C@H](Cc1ccccc1)NC(=O)[C@H](Cc1ccccc1)NC(=O)[C@H]1CCC[C@H]1NC(=O)[C@@H](N)Cc1ccc(O)cc1` returned a Ki in data set [1] of 4.8 µM. Besides, in data set [2], the half-life (usually how long it takes for the measured level to halve) was above 12 h.

Regarding `NC(=O)[C@H](Cc1ccccc1)NC(=O)[C@H](Cc1ccccc1)NC(=O)[C@H]1CCCC[C@H]1NC(=O)[C@@H](N)Cc1ccc(O)cc1`, the inhibitory constant (Ki) in data set [1] came to 0.812 µM. The compound also yielded a half-life in data set [2] above 12 h.

For `NC(=O)[C@H](Cc1ccccc1)NC(=O)[C@H](Cc1ccccc1)NC(=O)[C@@H]1CCCC[C@@H]1NC(=O)[C@@H](N)Cc1ccc(O)cc1`, the Ki in data set [1] is above 10 µM.

Turning to `NC(=O)[C@H](Cc1ccccc1)NC(=O)[C@H](Cc1c[nH]c2ccccc12)NC(=O)[C@H]1CCC[C@@H]1NC(=O)[C@@H](N)Cc1ccc(O)cc1`, the affinity in data set [1] corresponds to a Ki of 3.08 µM. In other words, the single-digit micromolar range.

In data set [1], `NC(=O)[C@H](Cc1ccccc1)NC(=O)[C@H](Cc1ccccc1)NC(=O)[C@@H]1CCCC[C@H]1NC(=O)[C@@H](N)Cc1ccc(O)cc1` displayed a Ki of 0.439 µM.

In data set [1], `NC(=O)[C@H](Cc1ccccc1)NC(=O)[C@H](Cc1c[nH]c2ccccc12)NC(=O)[C@@H]1CCCC[C@H]1NC(=O)[C@@H](N)Cc1ccc(O)cc1` gave a Ki above 10 µM.

With `NC(=O)[C@H](Cc1ccccc1)NC(=O)[C@H](Cc1c[nH]c2ccccc12)NC(=O)[C@H]1CCCC[C@H]1NC(=O)[C@@H](N)Cc1ccc(O)cc1`, in data set [1], the Ki came out at 2.76 µM. The compound further came in with a half-life in data set [2] above 12 h.

In data set [1], `NC(=O)[C@H](Cc1ccccc1)NC(=O)[C@H](Cc1ccccc1)NC(=O)[C@H]1CCCC[C@@H]1NC(=O)[C@@H](N)Cc1ccc(O)cc1` came in with a Ki above 10 µM.

Turning to `NC(=O)[C@H](Cc1ccccc1)NC(=O)[C@H](Cc1ccccc1)NC(=O)[C@H]1CCC[C@@H]1NC(=O)[C@@H](N)Cc1ccc(O)cc1`, the Ki in data set [1] is 4.23 µM.

For `NC(=O)[C@H](Cc1ccccc1)NC(=O)[C@H](Cc1c[nH]c2ccccc12)NC(=O)[C@H]1CCCC[C@@H]1NC(=O)[C@@H](N)Cc1ccc(O)cc1`, the Ki in data set [1] came out at 9.62 µM.

Take `NC(=O)[C@H](Cc1ccccc1)NC(=O)[C@H](Cc1c[nH]c2ccccc12)NC(=O)[C@@H]1CCCC[C@@H]1NC(=O)[C@@H](N)Cc1ccc(O)cc1`: the Ki in data set [1] was above 10 µM.

The compound `NC(=O)[C@H](Cc1ccccc1)NC(=O)[C@H](Cc1c[nH]c2ccccc12)NC(=O)[C@@H]1CCC[C@@H]1NC(=O)[C@@H](N)Cc1ccc(O)cc1` had a Ki in data set [1] above 10 µM.

The compound `NC(=O)[C@H](Cc1ccccc1)NC(=O)[C@H](Cc1ccccc1)NC(=O)[C@@H]1CCC[C@H]1NC(=O)[C@@H](N)Cc1ccc(O)cc1` returned a Ki in data set [1] of 1.41 µM.

`NC(=O)[C@H](Cc1ccccc1)NC(=O)[C@H](Cc1c[nH]c2ccccc12)NC(=O)[C@H]1CCC[C@H]1NC(=O)[C@@H](N)Cc1ccc(O)cc1` yielded a Ki in data set [1] of 1.34 µM. The half-life in data set [2] was above 12 h.

For the compound `NC(=O)[C@H](Cc1ccccc1)NC(=O)[C@H](Cc1c[nH]c2ccccc12)NC(=O)[C@@H]1CCC[C@H]1NC(=O)[C@@H](N)Cc1ccc(O)cc1`, the inhibitory constant (Ki) in data set [1] came out at 0.67 µM.

In the data set filed under Rattus norvegicus, `NC(=O)[C@H](Cc1ccccc1)NC(=O)[C@H](Cc1ccccc1)NC(=O)[C@@H]1CCCN1C(=O)[C@@H](N)Cc1ccc(O)cc1` [ENDOMORPHIN 2] had a t1/2 of 3.8 h.

In the data set listed under Rattus norvegicus, `NC(=O)[C@H](Cc1ccccc1)NC(=O)[C@H](Cc1c[nH]c2ccccc12)NC(=O)[C@@H]1CCCN1C(=O)[C@@H](N)Cc1ccc(O)cc1` [ENDOMORPHIN-1] gave a t1/2 of 4.9 h.
